Screens deposited in PubChem BioAssay by The Scripps Research Institute Molecular Screening Center.
An excerpt weighted towards active compounds, which were near 1.9% of everything screened.
HCV core dimer = HCV core protein dimerization inhibition; 300,000 compounds, 0.33% hits; TR-FRET GST/Flag-core106 dimerization, 1536-well; inhibition, % at 5 µM; AID 1899;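 active means inhibition above the mean of all tested compounds plus 3 SD, set per screening campaign, cut at about 45% in these data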
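assay system = GST-tagged and Flag-tagged HCV core protein residues 1-106 | controls = unlabelled core106 and no-GST-core106 wells | incubation = compound-protein-antibody incubation 4 h at 22.5 °C | probe or stimulus = Eu donor and XL665 acceptor anti-tag antibodies | read-out = % inhibition based on acceptor/donor emission ratio | signal = TR-FRET 671 and 617 nm emission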
ZTA DNA inh = counter-screen for EBNA-1 inhibitors: inhibitors of Epstein-Barr virus ZTA | P03206 | ZTA-DNA binding, fluorescence polarization | inhibition, % at 11 µM | 320,000 compounds, 0.15% hits | AID 2234; in the data active means inhibition above about 33%
Target sequence (P03206 whole entry, looked up): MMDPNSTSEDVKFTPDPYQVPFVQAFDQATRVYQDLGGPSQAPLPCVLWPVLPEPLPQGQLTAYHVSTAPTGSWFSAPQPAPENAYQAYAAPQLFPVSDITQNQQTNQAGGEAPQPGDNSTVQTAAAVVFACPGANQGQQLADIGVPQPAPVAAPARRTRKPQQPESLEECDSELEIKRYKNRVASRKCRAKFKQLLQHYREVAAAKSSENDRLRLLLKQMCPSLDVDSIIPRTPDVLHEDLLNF
PP1 inh = counter-screen for PP5 inhibitors: inhibitors of human PP1-alpha; purified PP1alpha, OMFP fluorescence; 320,000 compounds, 0.9% hits; inhibition, % at 6.7 µM; P62136;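 active means inhibition above the mean inhibition of all tested compounds plus 3 SD, computed separately for each screening campaign, cut at about 15% in these data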
Target sequence (P62136 whole entry, looked up): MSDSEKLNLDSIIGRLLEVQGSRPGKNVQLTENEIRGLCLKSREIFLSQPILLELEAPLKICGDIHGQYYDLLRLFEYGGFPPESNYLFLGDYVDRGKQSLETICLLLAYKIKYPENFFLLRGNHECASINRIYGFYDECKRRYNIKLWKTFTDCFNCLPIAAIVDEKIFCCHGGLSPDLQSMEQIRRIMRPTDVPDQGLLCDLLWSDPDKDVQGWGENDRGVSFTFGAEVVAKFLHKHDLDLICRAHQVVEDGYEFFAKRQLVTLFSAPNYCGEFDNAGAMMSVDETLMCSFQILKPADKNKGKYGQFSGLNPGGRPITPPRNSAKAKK
EBNA-1 inh = blocks EBNA-1 binding to DNA; 300,000 compounds, 0.34% hits; inhibition, % at 14.8 µM; AID 1950; EBNA-1 DNA binding, fluorescence polarization; in the data active means inhibition above about 28%
HCV NS3 hel inh = HCV NS3 helicase inhibition | NS3 helicase DNA unwinding, Cy5 molecular beacon fluorescence | inhibition, % at 10.9 µM | 290,000 compounds, 0.56% hits;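 active means inhibition above the mean of all tested compounds plus 3 SD, set per campaign, cut at about 35% in these data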;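 further: 0% = DMSO wells and 100% = thioflavine S control wells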
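test system = hepatitis C virus NS3 helicase domain fragment enzyme | reagent = annealed dual-labelled DNA beacon duplex, ATP-started | times = 1 h at 25 °C | detection = Cy5 fluorescence, 0 and 60 min reads | read-out basis = percent inhibition from t60/t0 fluorescence ratio | control set = DMSO and thioflavine S | replication = one well per compound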
* = called active by the depositor; . = not tested or not shown.

SMILES | HCV core dimer | ZTA DNA inh | PP1 inh | EBNA-1 inh | HCV NS3 hel inh
O=C1/C(=C\c2ccco2)SC(=S)N1c1ccccc1 | -5 | 11 | -5 | 6 | 37*
CCc1ccc2nc(N(CCCN(C)C)C(=O)c3ccc(S(=O)(=O)N4CCc5ccccc5C4)cc3)sc2c1 | -13 | 28 | 17* | 11 | -37
Cc1cc(C(=O)COC(=O)CC2Sc3ccccc3NC2=O)c(C)n1-c1ccc(Br)cc1 (stereo not given) | 34 | 11 | 17* | 8 | 17
Cc1c(C(=O)N2CC3(CC(c4cccc(NC(=O)CC(c5ccccc5)c5ccccc5)c4)=NO3)C[C@@H]2C(N)=O)cc([N+](=O)[O-])cc1[N+](=O)[O-] (stereo not given in full) | 30 | 3 | 16* | 5 | .
Cc1ccc2[nH]c(C)c(CCNC(=O)c3cc4cc([N+](=O)[O-])ccc4oc3=O)c2c1 | 50* | -10 | 2 | 3 | -6
CO/N=C/c1cccn1-c1nccc(OC)c1C#N | 0 | 1 | 0 | -4 | 4
CN1CCN(C(c2ccc(C(F)(F)F)cc2)c2ccc3cccnc3c2O)CC1 (stereo not given) | -1 | -12 | 14 | 0 | -20
Cc1noc(/C=C/c2ccco2)c1S(=O)(=O)N1CCC(C(=O)N2c3ccccc3CC2C)CC1 (stereo not given) | 26 | 3 | 17* | 4 | 5
Cc1ccn2c(NC3CCCCC3)c(-c3cccc(-c4cccc(Cl)c4)c3)nc2c1 | 3 | 12 | 17* | 2 | .
COc1cccc(C(=O)OCC(=O)Nc2ccc(N3CCOCC3)cc2)c1 | . | -10 | -2 | . | .
COc1cccc(/C=N/NC(=O)c2cc3c(OC)ccc(OC)c3[nH]2)c1O | -32 | 23 | 16* | -4 | -6
CCOC(=O)N1CCN(S(=O)(=O)c2ccc(C(=O)NNc3nc4c(C)cccc4s3)cc2)CC1 | -5 | -3 | 5 | -14 | -2
O=C(C(Cc1ccccc1)n1cccc1)N1CCCCC1 (stereo not given) | 1 | 22 | 3 | -3 | -3
COc1ccc(N2CCN(S(=O)(=O)c3ccc(-c4cnc(C5CC5)o4)cc3)CC2)cc1 | -1 | 0 | 11 | 7 | 12
NC(=O)[C@H]1CC2(CC(c3cccc(NC(=O)COc4ccc(Cl)cc4)c3)=NO2)CN1C(=O)C(c1ccccc1)c1ccccc1 (stereo not given in full) | 23 | -4 | 16* | -5 | .
Cc1ccc(S(=O)(=O)N2CCOCC2)cc1C(=O)NC(=S)N1CC(C)OC(C)C1 (stereo not given) | 1 | 14 | -1 | 7 | -3
Cc1c2c(c(C)n1C)C(C(=O)NC1CCCCC1)N(Cc1ccccc1)C2=O (stereo not given) | 2 | 2 | 1 | -9 | -6
COc1ccc(Cl)cc1C(Nc1cccnc1)c1ccc2cccnc2c1O (stereo not given) | 5 | -2 | 17* | 4 | 8
COc1ccc(CN2C(=O)CC(C(=O)NCCc3ccc(S(N)(=O)=O)cc3)SC2=Nc2ccccc2)cc1 (stereo not given) | 14 | -2 | 4 | 12 | -4
CC(C)(C)OC(=O)COc1cc(OCC(=O)OC(C)(C)C)c2c(=O)cc(-c3ccccc3)oc2c1 | 15 | 11 | 17* | 8 | -11
COc1ccc(NC(=O)CN(C)C(=O)c2cc(-c3ccccc3)nc3ccccc23)cc1 | -1 | 11 | -4 | -15 | .
Cc1ccsc1/C=C/C1=Cc2c(sc(NC(=O)CSc3n[nH]c(N)n3)c2C#N)C(C)(C)C1 | 77* | 18 | 17* | 19 | 16
CN(C)S(=O)(=O)c1cccc(NC(=O)Cc2ccc(-c3ccccc3)cc2)c1 | 6 | 5 | 3 | -9 | -26
O=C1NC(=Nc2ccc(O)cc2)S/C1=C\C=C\c1ccco1 | 18 | 12 | 16* | -13 | 17
Cc1ccc(N2CCN(C(=O)c3cc(C(=O)c4ccccc4C)c[nH]3)CC2)c(C)c1 | 2 | -9 | -1 | 2 | 6
SMILES | HCV core dimer | ZTA DNA inh | PP1 inh | EBNA-1 inh | HCV NS3 hel inh
Cc1ccc(-c2csc(C3C(N)=NC(S)=C(C#N)C34CCCCC4)n2)cc1 (stereo not given) | 40 | -3 | 17* | 16 | 18
O=c1oc2ccccc2cc1-c1nc2ccccc2o1 | 3 | -7 | -2 | 0 | 9
CCOc1cc(/C=C2\C(=O)N(c3cccc(C(=O)O)c3)N=C2C(F)(F)F)ccc1OCC(=O)Nc1ccccc1OC | 31 | 21 | 17* | 12 | 4
Cc1ccc(NC(=O)Nc2ccc3c(c2)OCO3)c(Br)c1 | -16 | -14 | 17* | -4 | 26
Cc1oc(C)c2c(=O)ccc3c(c12)OC(N)=C(C#N)C3c1ccc(F)cc1 (stereo not given) | 46* | -11 | -1 | 0 | 31
COC(=O)c1cc(C(=O)OCC(=O)NCc2cccs2)cc([N+](=O)[O-])c1 | . | -11 | 0 | . | .
O=C(NC1CCCCC1)c1nn2c(C(F)(F)F)cc(-c3ccco3)nc2c1Br | 20 | 9 | 3 | 2 | 2
COc1cccc2sc(Nc3nc(-c4ccccn4)cs3)nc12 | 20 | 16 | 17* | -9 | -30
O=C(CC1CCCC1)Nc1ccc2c(c1)CCC2 | -2 | -3 | 0 | 14 | 39*
c1ccc(N2CCN(Cc3ccnc4ccccc34)CC2)cc1 | -5 | 10 | 7 | -2 | -21
O=C(N/N=C/c1cccs1)c1cccc(NC(=O)c2ccc(Cl)cc2)c1 | 3 | 6 | 1 | 59* | -7
O=C(CCN1C(=O)/C(=C/c2ccco2)SC1=S)Nc1ccc(C(=O)O)c(O)c1 | 4 | 27 | 2 | -5 | 12
COc1ccc(NC(=O)c2c3c(nc4ccccc24)CCC3)cc1S(=O)(=O)N1CCOCC1 | 78* | -11 | 14 | 1 | 9
COc1ccc(-n2c(C)cc(-c3cn4cccc(C)c4n3)c2C)cc1 | 10 | -2 | 15* | -2 | 0
O=C(CN1CCCC1)Nc1c(C(=O)C2CC2)oc2ccccc12 | 4 | 4 | -2 | -3 | -7
CCOC(=O)c1sc(NC(=O)CCN2C(=O)C3CCCCC3C2=O)cc1C (stereo not given) | . | -4 | -1 | . | .
CCOC(=O)C1=C(O)/C(=C\c2cccs2)N=C1C | -16 | -13 | 0 | -7 | 3
CCOC(=O)c1c(C)oc2ccc(O)c(CN(C)C)c12 | -3 | -12 | -5 | 8 | 3
O=C(c1cc(-c2ccco2)nn1-c1cccc(Cl)c1)N1CCCCC1 | 56* | -14 | 8 | -4 | 23
CC(NC(=O)c1cc(-c2cccnc2)nc2ccc(Br)cc12)C1CCCO1 (stereo not given) | 10 | 151* | 0 | 160* | -4
Cc1cc(NC(=O)CSc2ncnc3sccc23)no1 | -1 | -1 | -2 | -1 | 15
